Source: ChEMBL document CHEMBL3739335, “Phosphonooxymethyl Prodrug of Triptolide: Synthesis, Physicochemical Characterization, and Efficacy in Human Colon Adenocarcinoma and Ovarian Cancer Xenografts” (J Med Chem, 2015)
Calls of active or inactive are those of the source. The rule behind the calls is not given here.

Legend:
[1] = Aqueous solubility of the compound in Tris buffer at pH 7.4 at room temperature by HPLC analysis; assay type: physicochemical
How it was run: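 About 5 mg solid was added to Tris buffer pH 7.4 in triplicate to saturation, then sonicated and vortexed. Samples were shaken at 25 °C for 24 h. Excess solid was removed by centrifugation and filtration, and the diluted filtrate was quantified by reverse-phase C18 HPLC with photodiode array detection, using an acetonitrile/10 mM sodium phosphate pH 7 gradient.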

[2] = Chemical stability of the compound in buffer assessed as compound remaining at pH 1 after 1 hr by HPLC analysis; assay type: physicochemical; conditions: read-out: Stability
[3] = Chemical stability of the compound in buffer assessed as compound remaining at pH 1 after 2 hrs by HPLC analysis; assay type: physicochemical; conditions: read-out: Stability
[4] = Chemical stability of the compound in buffer assessed as compound remaining at pH 1 after 4 hrs by HPLC analysis; assay type: physicochemical; conditions: read-out: Stability
[5] = Chemical stability of the compound in buffer assessed as compound remaining at pH 1 after 24 hrs by HPLC analysis; assay type: physicochemical; conditions: read-out: Stability
[6] = Chemical stability of the compound in buffer assessed as compound remaining at pH 2 after 1 hr by HPLC analysis; assay type: physicochemical; conditions: read-out: Stability
[7] = Chemical stability of the compound in buffer assessed as compound remaining at pH 2 after 2 hrs by HPLC analysis; assay type: physicochemical; conditions: read-out: Stability
[8] = Chemical stability of the compound in buffer assessed as compound remaining at pH 2 after 4 hrs by HPLC analysis; assay type: physicochemical; conditions: read-out: Stability
[9] = Chemical stability of the compound in buffer assessed as compound remaining at pH 4 after 1 hr by HPLC analysis; assay type: physicochemical; conditions: read-out: Stability
[10] = Chemical stability of the compound in buffer assessed as compound remaining at pH 4 after 2 hrs by HPLC analysis; assay type: physicochemical; conditions: read-out: Stability
[11] = Chemical stability of the compound in buffer assessed as compound remaining at pH 4 after 24 hrs by HPLC analysis; assay type: physicochemical; conditions: read-out: Stability
[12] = Chemical stability of the compound in buffer assessed as compound remaining at pH 6 after 2 hrs by HPLC analysis; assay type: physicochemical; conditions: read-out: Stability
[13] = Chemical stability of the compound in buffer assessed as compound remaining at pH 6 after 4 hrs by HPLC analysis; assay type: physicochemical; conditions: read-out: Stability
[14] = Chemical stability of the compound in buffer assessed as compound remaining at pH 6 after 8 hrs by HPLC analysis; assay type: physicochemical; conditions: read-out: Stability
[15] = Chemical stability of the compound in buffer assessed as compound remaining at pH 7.4 after 2 hrs by HPLC analysis; assay type: physicochemical; conditions: read-out: Stability
[16] = Chemical stability of the compound in buffer assessed as compound remaining at pH 7.4 after 4 hrs by HPLC analysis; assay type: physicochemical; conditions: read-out: Stability
[17] = Chemical stability of the compound in buffer assessed as compound remaining at pH 7.4 after 24 hrs by HPLC analysis; assay type: physicochemical; conditions: read-out: Stability
[18] = Chemical stability of the compound in buffer assessed as compound remaining at pH 9 after 4 hrs by HPLC analysis; assay type: physicochemical; conditions: read-out: Stability
[19] = Chemical stability of the compound in buffer assessed as compound remaining at pH 9 after 24 hrs by HPLC analysis; assay type: physicochemical; conditions: read-out: Stability
[20] = Stability of the compound in simulated intestinal fluid assessed as compound remaining at pH 7.5 after 1 hr by HPLC analysis; assay type: ADME; conditions: read-out: Stability
How it was run: (§1)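 Drug incubated in simulated gastric fluid or simulated intestinal fluid and sampled at 0, 1, 2, 4, 8 and 24 h. Percent remaining was measured by reversed-phase C18 HPLC with photodiode-array detection, using a 20-min gradient of 10–70% acetonitrile against 10 mM sodium phosphate buffer at pH 7.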

[21] = Stability of the compound in simulated intestinal fluid assessed as compound remaining at pH 7.5 after 2 hrs by HPLC analysis; assay type: ADME; conditions: read-out: Stability; how it was run: as §1
[22] = Chemical stability of the compound in buffer assessed as pseudo-first-order rate constant at 40 degC at pH 7.4 by Arrhenius plot analysis; assay type: physicochemical
[23] = Shelf life of the compound in buffer assessed as time for 10% loss of compound at 4 degC at pH 7.4; assay type: physicochemical
How it was run: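 Pseudo-first-order kobsd at each temperature was fitted to an Arrhenius plot, which was extrapolated to 25 and 4 °C. t1/2 and t90 (time for 10% loss) were calculated from the extrapolated kobsd.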

Mus musculus [24] = experiment: Toxicity in athymic nude mouse xenografted with human HT-29 cells assessed as mortality at 0.9 mg/kg, ip administered for 2 weeks followed by 3 times per week; assay type: organism-based; conditions: in vivo, 336 h
How it was run: (§2)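 Female athymic nude mice, 7–9 weeks old, received 1.74 × 10^6 HT-29 cells subcutaneously in the right flank in 50% Matrigel/McCoy's 5A. Randomized at 110 mm3, 10 per group. Intraperitoneal dosing in USP saline (0.2 mL) over a 28-day period on the stated schedule. Body weights were taken twice weekly; clinical signs and survival were recorded.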

Mus musculus [25] = experiment: Toxicity in athymic nude mouse xenografted with human HT-29 cells assessed as weight gain at 0.9 mg/kg, ip administered 14 days measured post last dose; assay type: organism-based; conditions: in vivo, 336 h; how it was run: as §2
Mus musculus [26] = experiment: Toxicity in athymic nude mouse xenografted with human HT-29 cells assessed as skin irritation at 0.9 mg/kg, ip administered 14 days measured post last dose; assay type: organism-based; conditions: in vivo, 336 h
Mus musculus [27] = experiment: Toxicity in athymic nude mouse xenografted with human HT-29 cells assessed as necrosis at 0.9 mg/kg, ip administered 14 days measured post last dose; assay type: organism-based; conditions: in vivo, 336 h; how it was run: as §2
A2780 = experiment: Antitumor activity against human A2780 cells xenografted in athymic nude mouse at 0.6 to 0.9 mg/kg, ip and po administered for 30 days; assay type: functional, organism-based
How it was run: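 Female athymic nude mice, 7–9 weeks, implanted s.c. on right or left flank with 2.5 × 10^6 A2780 cells (ECACC, mycoplasma/rodent-pathogen tested) in 50% Matrigel/50% RPMI 1640; randomized at mean tumor 188 mm3, 10/group. Dosed daily for 30 days IP or by oral gavage in USP saline, 0.2 mL. Tumor volume by caliper (L × W2/2), tumor weight at necropsy, survival, body weight.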

Mus musculus [28] = experiment: Toxicity in athymic nude mouse xenografted with human A2780 cells assessed as anorexia at 1.2 mg/kg, po administered for 30 days; assay type: organism-based; conditions: in vivo, 720 h
How it was run: (§3)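 Female athymic nude mice, 7–9 weeks old, received 2.5 × 10^6 A2780 cells subcutaneously in the flank in 50% Matrigel/RPMI 1640. Mice were randomized at a mean tumor volume of 188 mm3, 10 per group. Daily oral gavage in USP saline (0.2 mL) for 30 days, dosed on group-mean body weight. Clinical signs, survival and body weights were recorded.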

Mus musculus [29] = experiment: Toxicity in athymic nude mouse xenografted with human A2780 cells assessed as dehydration at 1.2 mg/kg, po administered for 30 days; assay type: organism-based; conditions: in vivo, 720 h; how it was run: as §3
Mus musculus [30] = experiment: Toxicity in athymic nude mouse xenografted with human A2780 cells assessed as morbidity at 0.6 to 0.9 mg/kg, po administered for 30 days; assay type: organism-based; conditions: in vivo, 720 h; how it was run: as §3
[31] = Stability of the compound in simulated gastric fluid assessed as compound remaining after 8 hrs by HPLC analysis
[32] = Stability of the compound in simulated gastric fluid assessed as compound remaining after 24 hrs by HPLC analysis

Structure (SMILES): CC(C)[C@]12O[C@H]1[C@@H]1O[C@]13[C@]1(O[C@H]1C[C@H]1C4=C(CC[C@@]13C)C(=O)OC4)[C@@H]2OCOP(=O)([O-])[O-].[Na+].[Na+] [MINNELIDE]
- solubility [1]: 61 mg/mL
- remaining at 1 h [2]: 89%
- remaining at 2 h [3]: 79%
- remaining at 4 h [4]: 62%
- remaining at 24 h [5]: 0%
- remaining at 1 h [6]: 98%
- remaining at 2 h [7]: 97%
- remaining at 4 h [8]: 95%
- remaining at 1 h [9]: 100%
- remaining at 2 h [10]: 100%
- remaining at 24 h [11]: 99%
- remaining at 2 h [12]: 100%
- remaining at 4 h [13]: 100%
- remaining at 8 h [14]: 100%
- remaining at 2 h [15]: 100%
- remaining at 4 h [16]: 100%
- remaining at 24 h [17]: 100%
- remaining at 4 h [18]: 100%
- remaining at 24 h [19]: 100%
- remaining at 1 h [20]: 100%
- remaining at 2 h [21]: 100%
- K [22]: 0.000494 h⁻¹
- Time [23]: 1.9 yr
- Activity (Mus musculus [24]): Toxic
- Activity (Mus musculus [25]): Toxic
- Activity (Mus musculus [26]): Toxic
- Activity (Mus musculus [27]): Toxic
- Activity (A2780): Active
- Activity (Mus musculus [28]): Toxic
- Activity (Mus musculus [29]): Toxic
- Activity (Mus musculus [30]): Toxic
- remaining at 8 h [31]: 47%
- remaining at 24 h [32]: 0%
